From ChEMBL document CHEMBL5120910, “Small-Molecule Gankyrin Inhibition as a Therapeutic Strategy for Breast and Lung Cancer” (J Med Chem, 2022)
Active and inactive are the calls of the source. The rule behind the calls is not given here.

Legend:
A549 [1] = experiment: Antiproliferative activity against human A549 cells assessed as cell growth inhibition measured after 72 hrs by MTT assay; assay type: functional, cell-based; settings: A549, 72 h
Summary of the method: (§1)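 Cells seeded at 2.5 × 10^4 cells/well, allowed 24 h before dosing, then exposed to increasing concentrations (0.5% DMSO final) for 72 h at 37 °C, 5% CO2. MTT added at 1 mg/mL final in complete media for 2 h, formazan dissolved in DMSO, absorbance read at 570 nm. 6–8 repeats per treatment; IC50 from concentration–response fit.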

MDA-MB-231 [2] = experiment: Antiproliferative activity against human MDA-MB-231 cells assessed as cell growth inhibition measured after 72 hrs by MTT assay; assay type: functional, cell-based; settings: MDA-MB-231, 72 h; summary of the method: as §1
[3] = Metabolic stability in human liver microsomes assessed as compound remaining preincubated for 10 mins followed by NADPH addition measured after 60 mins by HPLC analysis; assay type: ADME, Microsome; settings: read-out: Stability
A549 [4] = experiment: Antiproliferative activity against human A549 cells assessed as cell growth inhibition measured at 100 uM after 72 hrs by MTT assay; assay type: functional; parameters: scale not given: the % may be the effect or the level left; summary of the method: as §1
[5] = molecular target: T1, 26S proteasome non-ATPase regulatory subunit 10 (Homo sapiens, UniProt O75832); experiment: Binding affinity to gankyrin (unknown origin) expressed in Escherichia coli BL21 (DE3) expression system assessed as dissociation constant at 1:1 protein to compound concentration by isothermal titration calorimetry
T1 sequence (O75832 whole entry): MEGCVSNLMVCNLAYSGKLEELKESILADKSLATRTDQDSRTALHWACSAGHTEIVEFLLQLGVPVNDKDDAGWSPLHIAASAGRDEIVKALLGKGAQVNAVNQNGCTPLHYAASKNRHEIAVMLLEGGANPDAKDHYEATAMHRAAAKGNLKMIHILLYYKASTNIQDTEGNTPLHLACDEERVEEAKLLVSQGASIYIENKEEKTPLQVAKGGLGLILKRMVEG

[6] = Cytotoxicity against HEK293 cells assessed as cell growth inhibition measured after 72 hrs by MTT assay; assay type: toxicity, cell-based; settings: human; summary of the method: as §1
[7] = molecular target: T2, 26S proteasome non-ATPase regulatory subunit 10 (Homo sapiens) (UniProt O75832); experiment: Binding affinity to gankyrin (unknown origin) assessed as change in melting temperature at 300 uM by SYPRO orange staining based thermal shift assay
T2 sequence (whole entry): T1 sequence (O75832 whole entry)

[8] = molecular target: T2, 26S proteasome non-ATPase regulatory subunit 10 (Homo sapiens); experiment: Binding affinity to gankyrin (unknown origin) expressed in Escherichia coli BL21 (DE3) expression system assessed as formation of white precipitation of the compound at 1.5 uM
MDA-MB-231 [9] = experiment: Antitumor activity in human MDA-MB-231 cells cultured as 3D spheroids assessed as fold decrease in spheroid volume at 1.15 uM measured up to 15 days by inverted microscopic analysis; assay type: functional; settings: time <= 15 day
Summary of the method: (§2)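 Spheroids formed from 2000 cells/well in ultra-low attachment U-bottom wells over 3 days, then given a single dose on day 3. Half the media was replenished every 3 days. Transmitted-light images were taken through day 15, and spheroid volume was computed from images and expressed as fold-difference. Mean ± SD, n = 8; unpaired t-test.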

MDA-MB-231 [10] = experiment: Antitumor activity against human MDA-MB-231 cells tumor spheroids assessed as decrease in live cells by measuring green fluorescence intensity at 1.15 to 2.30 uM measured at 15 days by calcein AM staining based fluorescence microscopic analysis; assay type: functional, cell-based; settings: dose 1.15-2.3 µM, time 15.0 day
Summary of the method: (§3)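 Live/dead staining of 3D spheroids at day 15 after single-dose treatment: media replaced by kit reagent with calcein AM (live, green) and EthD-III (dead, red), 30 min in dark at room temperature, imaged at 4X by fluorescence microscopy. Mean ± SD, n = 4; unpaired Student's t-test.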

MDA-MB-231 [11] = experiment: Inhibition of colony formation in human MDA-MB-231 cells at 1.15 uM incubated for 48 hrs followed by replacement of fresh media every alternative day measured after 7 days by crystal violet staining based clonogenic assay relative to control; values are per cent of control; settings: MDA-MB-231, 216 h
MDA-MB-231 [12] = experiment: Antitumor activity against human MDA-MB-231 cells tumor spheroids assessed as increase in dead cells by measuring red fluorescence intensity at 1.15 to 2.30 uM measured at 15 days by EthD-III staining based fluorescence microscopic analysis; assay type: functional, cell-based; settings: dose 1.15-2.3 µM, time 15.0 day; summary of the method: as §3
MDA-MB-231 [13] = experiment: Inhibition of gankyrin-proteasome protein-protein interaction in human MDA-MB-231 cells assessed as increase in Rb level at 0.30 to 2.50 uM measured after 48 hrs by Western blotting analysis; assay type: cell-based; settings: dose 0.3-2.5 µM
Summary of the method: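 Cells in 10 cm dishes treated with varying concentrations (0.5% DMSO final) or DMSO only for 48 h. Lysed in RIPA with protease/phosphatase inhibitors on ice for 60 min. 15 μg protein resolved under reducing conditions, transferred to PVDF, and probed for p53, phospho-p53 S6/S15, Rb, gankyrin and cyclophilin. Detection by HRP-secondary ECL.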

[14] = molecular target: T2, 26S proteasome non-ATPase regulatory subunit 10 (Homo sapiens); experiment: Binding affinity to gankyrin (unknown origin) expressed in Escherichia coli BL21 (DE3) expression system assessed as decrease in thermal denaturation at 1.5 uM measured at 5 to 90 degreeC by circular dichroism spectropolarimeter analysis
Summary of the method: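 Recombinant His-tagged gankyrin expressed in E. coli BL21(DE3) Codon+RIL (IPTG 1 mM, 25 °C, ~5 h) and purified by Ni2+-IMAC. Thermal denaturation followed by CD at 217 nm over 5–90 °C with compound at 1.5 μM.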

[15] = Antiproliferative activity against human HuH-6 cells assessed as cell growth inhibition measured after 72 hrs by MTT assay; assay type: functional, cell-based; settings: HuH-6, 72 h; summary of the method: as §1
MDA-MB-231 [16] = experiment: Antitumor activity in human MDA-MB-231 cells cultured as 3D spheroids assessed as fold decrease in spheroid volume at 2.30 uM measured up to 15 days by inverted microscopic analysis; assay type: functional; settings: dose 2.3 µM; time <= 15 day; summary of the method: as §2

| IC50 (A549 [1]) [µM] | IC50 (MDA-MB-231 [2]) [µM] | Compound | also measured |
| --- | --- | --- | --- |
| > 100 | > 100 | Cc1ccc(S(=O)(=O)OCCCc2cn(-c3ccc(C(F)(F)F)cc3)nn2)cc1 | – |
| > 100 | 36.5 | COC(=O)c1ccc(-n2cc(CCCn3nnc(-c4ccc(C)cc4)n3)nn2)cc1 | – |
| > 100 | 2.7 | COC(=O)c1ccc(-c2cn(CCCC(=O)Nc3ccc(C)cc3)nn2)cc1 | – |
| 75.7 | 9.7 | COC(=O)c1ccc(-n2cc(CCCC(=O)Nc3ccc(C)cc3)nn2)cc1 | – |
| > 100 | 58.1 | COC(=O)c1ccc(-n2nncc2CCCOS(=O)(=O)c2ccc(C)cc2)cc1 | – |
| > 100 | 82.4 | COC(=O)c1ccc(-n2cc(CCCNC(=S)c3ccc(C)cc3)nn2)cc1 | – |
| > 100 | > 100 | COC(=O)c1ccc(-n2cc(CCCOS(=O)(=O)c3ccc(C)cc3)nn2)cc1 | remaining at 1 h [3]: 50%; Activity (A549 [4]): 0%; Kd [5]: 0.532 µM |
| 50 | > 100 | COC(=O)c1ccc(-c2cn(CCCC(=S)Nc3ccc(C)cc3)nn2)cc1 | – |
| 79.5 | 79.1 | COC(=O)c1ccc(-n2cc(CCCc3nnc(-c4ccc(C)cc4)[nH]3)nn2)cc1 | – |
| > 100 | 55.1 | COC(=O)c1ccc(-n2cc(CCCC(=O)Oc3ccc(C)cc3)nn2)cc1 | – |
| > 100 | > 100 | COC(=O)c1ccc(-n2cc(CCCC(=O)NS(=O)(=O)c3ccc(C)cc3)nn2)cc1 | – |
| 25 | 2.3 | Cc1ccc(NC(=O)CCCn2cc(-c3ccc(C(F)(F)F)cc3)nn2)cc1 | IC50 at 72 h [6]: > 100 µM; Activity [7]: Active; Activity [8]: Active; fold change (FC) (MDA-MB-231 [9]): 2.6; Activity (MDA-MB-231 [10]): Active; growth, % of control at 1.15 µM (MDA-MB-231 [11]): 75.3%; Activity (MDA-MB-231 [12]): Active; Activity (MDA-MB-231 [13]): Active; Activity [14]: Active; remaining at 1 h [3]: 84%; IC50 [15]: 3.1 µM; fold change (FC) (MDA-MB-231 [16]): 3.1 |
| > 100 | > 100 | COC(=O)c1ccc(-c2nnc(CCCOS(=O)(=O)c3ccc(C)cc3)[nH]2)cc1 | – |

| Compound | IC50 (A549 [1]) [µM] | IC50 (MDA-MB-231 [2]) [µM] | also measured |
| --- | --- | --- | --- |
| COC(=O)c1ccc(-n2cc(CCCOS(=O)(=O)c3ccc(-c4ccccc4)cc3)nn2)cc1 | 57.3 | > 100 | – |
